High-throughput results deposited in PubChem BioAssay by several laboratories.
Myeloid diff MLP = myeloid differentiation induction | ER-HoxA9 myeloid progenitors, lysozyme-GFP differentiation, flow cytometry | AID 624256 | 360,000 compounds, 1% hits | calls only at 10 µM;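 active = normalized GFP-positive differentiation at or above the plate's own cutoff, the solvent-only control mean plus 3 SD; inconclusive = no clear call, values can overlap the other calls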;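 note: cells exposed to compound for four days before flow analysis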
Exocytosis inh = blocks lytic granule exocytosis | TALL-104 LAMP-1 surface exposure, flow cytometry; cells stimulated with thapsigargin and PMA | inhibition, % at 10 µM | 360,000 compounds, 0.66% hits | AID 651702;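 active = inhibition above about 55%, limit read from the data; inconclusive = no clear call, values can overlap the other calls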
MC4R antag cAMP = human MC4R antagonism in cAMP assay. P32245. MC4R-expressing cells, MTII-stimulated cAMP, LANCE TR-FRET. inhibition, % at 6.5 µM. 360,000 compounds, 0.48% hits;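 active = inhibition above its plate's cutoff, the mean of tested wells on that plate plus 3 SD, cut at about 29% in these data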;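 note: 0% = Melanotan II alone and 100% = Melanotan II plus saturating MCL0020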
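System: U2OS-MC4R stable cell line; Technique: Eu-cAMP/anti-cAMP TR-FRET, emission 671 nm; Repeats: single well per compound; Also added: Melanotan II; Dosing: one concentration, 6.5 µM nominal; Schedule: 30-min compound, 1-h challenge, 1-h detection, room temperature.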
EBI2 antag = blocks human EBI2 receptor beta-arrestin signaling; P32249; EBI2 beta-arrestin recruitment, luminescence, 7a,25-OHC stimulated; inhibition, % at 5 µM; 360,000 compounds, 0.81% hits; AID 651636; in the data active = inhibition above about 38%;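 note: enzyme fragment complementation signal reports receptor beta-arrestin coupling in cells; 0% = agonist plus DMSO wells and 100% = wells without agonist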
Target sequence (P32249 whole entry, looked up, the tested form may be a part): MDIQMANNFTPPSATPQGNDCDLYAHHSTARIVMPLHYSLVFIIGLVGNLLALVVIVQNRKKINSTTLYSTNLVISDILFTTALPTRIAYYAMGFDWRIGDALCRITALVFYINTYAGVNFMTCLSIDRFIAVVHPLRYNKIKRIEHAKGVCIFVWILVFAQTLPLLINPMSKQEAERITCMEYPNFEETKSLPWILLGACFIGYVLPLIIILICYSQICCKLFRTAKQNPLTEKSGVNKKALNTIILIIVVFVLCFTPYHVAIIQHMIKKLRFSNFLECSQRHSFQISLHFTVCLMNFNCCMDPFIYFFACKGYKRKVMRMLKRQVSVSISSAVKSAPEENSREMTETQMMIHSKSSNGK
MC4R ag barr = agonists of human melanocortin 4 receptor (MC4R) beta-arrestin; 360,000 compounds, 0.98% hits; U2OS MC4R beta-arrestin complementation, luminescence; percent of melanotan II response, DMSO zero; activation, % at 8.9 µM; P32245;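 active = activation above a per-plate cutoff, the mean activation of sample wells on that plate plus 3 SD, cut at about 8% in these data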
The depositor's hits bear a star; i = inactive; ? = inconclusive; . = no result shown; + = active, no number. Most compounds without a hit are left out; they make up all but 3.7% or so of the library.

SMILES	Myeloid diff MLP	Exocytosis inh	MC4R antag cAMP	EBI2 antag	MC4R ag barr
CCCS(=O)(=O)NC(=O)C1(C)CCCN(C(=O)c2ccc3c(c2)OCO3)C1 (stereo not drawn)	i	-6	-1	-7	1
CC1CCN(S(=O)(=O)c2ccc(Cl)cc2)CC1	i	0	10	0	-1
CC(C)c1cc(C(=O)N2CCCC(Nc3ccc(F)cc3)C2)n[nH]1 (stereo not drawn)	i	2	-2	-9	-2
CCN(CC(=O)Nc1c(F)cccc1F)C(=O)C1=COCCO1	i	-2	-1	-9	-1
Cc1ccc(CO/N=C\Cc2snc(Sc3ncc(C(F)(F)F)cc3Cl)c2C#N)cc1	+	-2	5	-3	-1
COc1ccc(C(=O)COC(=O)CCN=C2NS(=O)(=O)c3ccccc32)c(OC)c1	i	-4	0	-1	-2
O=C(Cc1csc(Nc2nc(=S)[nH]c3ccccc23)n1)NCCCN1CCN(c2ccccc2F)CC1	i	84*	9	11	0
COc1ccc(NC(=O)CCNS(=O)(=O)c2ccc3c(c2)c(=O)n(C)c(=O)n3C)c(OC)c1	+	16	4	-5	-1
Cc1cc(NC(=O)CSc2nc3ccccc3c(=O)n2Cc2ccccc2)no1	i	1	5	3	8.5*
COc1cccc(-c2cc(C(=O)N3CCOCC3)no2)c1	i	-9	4	-6	0
COc1cccc(CNc2cc(CSc3ccc(Cl)cc3)nc(C)n2)c1	i	23	-2	49*	0
C=CCn1c(C)c(/C=C/c2cc[n+](C)cc2)c2ccccc21	+	19	-12	3	2
COc1ccc(/C=C2\SC(=S)N(CCCC(=O)N3CCN(C)CC3)C2=O)cc1	.	63*	-10	13	1
Cc1ccc(Nc2cc(=O)n(C)c(=O)[nH]2)cc1C	i	2	-6	-6	0
CC1(C(=O)Nc2ccc3ccccc3c2)CCC(=O)N1CCCn1ccnc1 (stereo not drawn)	i	0	.	-9	.
COc1ccc(NC(=O)c2cncn2-c2ccccc2)cc1	i	-4	12	6	1
CCOC(=O)N1CCN(S(=O)(=O)c2ccc(C(=O)N(CCN(C)C)c3nc4ccc(CC)cc4s3)cc2)CC1	i	1	-5	-3	2
Cc1nc(Cc2nnc(SCC(=O)N3CCN(c4ccc(O)cc4)CC3)o2)cs1	+	7	11	-27	1
COC1=CC(=O)C=C(OC)C1=O	?	78*	-9	-10	-3
Cn1c(NCCN2CCCC2)nc2cc(-c3ccccc3)sc2c1=O	?	-5	-2	6	1
O=C(NCCNC(=O)c1ccco1)c1ccc(Cl)c(Cl)c1	i	-10	9	-1	0
NNC(=O)c1ccc(COc2cccc3cccnc23)cc1	+	-1	15	-14	-2
Cc1ccc2nc3c(cc(C(=O)NCCc4ccccc4)c(=N)n3CCN3CCOCC3)c(=O)n2c1	+	24	-1	9	-1
NC1=NC[C@H](CC2CCCCC2)N1CCc1cc(C(F)(F)F)cc(C(F)(F)F)c1	i	-6	10	5	9.3*
CCOC(=O)N1CCN(CC(=O)Nc2cc(OC)c(OC)cc2C#N)CC1	i	1	10	-6	1
SMILES	Myeloid diff MLP	Exocytosis inh	MC4R antag cAMP	EBI2 antag	MC4R ag barr
COC(=O)[C@@]12C[C@@H](CC(=O)NCC3CCCCC3)C(=O)N(Cc3ccc4c(c3)OCO4)C1=CCC(C)(C)C2	i	5	.	20	.
Cc1ccc2c(c1)S/C(=C/c1ccc[n+](C)c1)N2CCO	+	-1	-3	-5	0
N#Cc1c(N2CCCC2)nc(N)c2c(N)nc(N3CCCC3)cc12	i	60*	-31	17	1
C/C=C/c1cccc(-c2nc(C(=O)NC3Cc4ccccc4C3)cc3c2[C@@H](CCO)N(C(C)=O)C3)c1	i	5	.	9	.
COc1cc(C2NC(=O)c3ccccc3O2)ccc1OC(C)C (stereo not drawn)	+	2	-8	1	0
O=c1cc(CSc2ccc(Cl)cc2)nc(-c2ccccn2)[nH]1	?	4	12	48*	-4
O=C(CSc1nc2cc(Cl)ccc2s1)NCc1ccc2c(c1)OCO2	i	2	3	-12	9.5*
O=C(NNC(=O)c1ccncc1)Nc1cccc([N+](=O)[O-])c1	i	90*	11	-3	1
CC(Oc1ccccc1)C(=O)NNC(=O)c1ccccn1 (stereo not drawn)	i	33	4	-5	-2
CCOC(=O)CCC(=O)O[C@H]1[C@H](O[C@@H]2[C@@H](C)[C@H](O[C@H]3C[C@@](C)(OC)[C@@H](O)[C@H](C)O3)[C@@H](C)C(=O)O[C@H](CC)[C@@](C)(O)[C@H](O)[C@@H](C)C(=O)[C@H](C)C[C@@]2(C)O)O[C@H](C)C[C@@H]1N(C)C	+	-2	13	-5	1
Cc1ccc2nc3c(cc(C(N)=S)c(=N)n3CCCOC(C)C)c(=O)n2c1	+	14	-8	1	1
Cc1cccc(Nc2nc(-c3sc(C)nc3C)cs2)c1	i	3	1	57*	0
Cc1cccc(Cc2c(C)nc3c(C(=O)NCc4ccco4)cnn3c2C)c1	+	37	10	9	1
COc1ccc(C(=O)Nc2cc(OC)c(NC(=O)Nc3ccccc3)cc2OC)cc1	i	-8	11	14	-1
CCOC(=O)/C(=C\c1ccccc1)C(=O)c1cc(C(C)=O)c(Nc2ccccc2)s1	?	13	15	48*	-1
O=C(O)c1cccc(N2C(=O)C=CC2=O)c1	i	0	-2	-5	2
COc1ccc(C(=O)NCC(c2ccco2)N(C)C)cc1S(=O)(=O)NCc1ccc(Cl)cc1 (stereo not drawn)	i	-2	1	-4	-2
CC(C)CC(NC(N)=O)C(=O)NCc1ccc(Cl)cc1 (stereo not drawn)	i	2	0	-1	0
COc1ccccc1C(=O)Nn1c(C2CCC2)nc2ccccc2c1=O	i	0	-4	3	-2
Cc1ccc(Cn2c(C(C)Nc3nc(-c4ccc(Cl)cc4)cs3)nc3cc(C(=O)NCCCO)ccc32)cc1 (stereo not drawn)	+	2	13	-6	3
CCSc1cnnc2ccccc12	i	0	-2	-4	-1
CC[C@H]1OC(=O)[C@H](C)[C@@H](O[C@H]2C[C@@](C)(OC)[C@@H](O)[C@H](C)O2)[C@H](C)[C@@H](O[C@@H]2O[C@H](C)C[C@H](N(C)C)[C@H]2O)[C@](C)(O)C[C@@H](C)C(=O)[C@H](C)[C@@H](O)[C@]1(C)O	i	-2	4	1	-1
CCCCN(CCCNC(=O)c1ccc2c(c1)NC(=O)CN2C)c1ccccc1	i	2	-1	32	0
CCOC(=O)/C=c1\s/c(=C\c2c(OC)ccc3ccccc23)c(=O)n1CC(=O)NCC1CCCO1 (stereo not drawn)	+	7	-25	1	-1
COc1cc(/C=N/n2c(-c3ccc4c(c3)NC(=O)CO4)csc2=Nc2cccc(C)c2)ccc1O	i	0	18	52*	-4
COc1ccc(S(=O)(=O)NC(C)CCc2ccccc2)cc1 (stereo not drawn)	i	5	8	-3	0
COc1ccc(CNCCNC(=O)c2nonc2N)cc1OC	+	-1	8	-5	1
CCOC(=O)CN1C=C(c2ccc3ccccc3n2)C(C[N+](=O)[O-])c2ccccc21 (stereo not drawn)	+	2	1	3	-1
